Measurements: paper PMC7050655 (ChemistryOpen, 2020)

Legend:
[1] = target: human membrane bound IRAP overexpressed in HEK293 cells (Homo sapiens, UniProt Q9UIQ6); assay type: biochemical
In short: (§1)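 HEK293T suspension cells were grown in Freestyle medium (37 °C, 8 % CO2, shaken) and transfected with PEI (2 μg/10^6 cells). Plasmid per 10^6 cells was 1.1 μg for human IRAP and 0.7 μg for human APN. Cells were harvested at 48 h. Membranes were prepared as for CHO cells, stored at −80 °C, Dounce-homogenised and diluted in assay buffer. The set-up matched the CHO assay: 1 mM L-Leu-pNA, pH 7.4 Tris/NaCl/PMSF buffer, 405 nm absorbance.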

[2] = target: human aminopeptidase N overexpressed in HEK293 cells (Homo sapiens, UniProt P15144); assay type: biochemical; settings: for specificity for IRAP over human APN: IRAP versus human APN; for pIC50: human aminopeptidase N overexpressed in HEK293 cells
human aminopeptidase N overexpressed in HEK293 cells, sequence (P15144 whole entry): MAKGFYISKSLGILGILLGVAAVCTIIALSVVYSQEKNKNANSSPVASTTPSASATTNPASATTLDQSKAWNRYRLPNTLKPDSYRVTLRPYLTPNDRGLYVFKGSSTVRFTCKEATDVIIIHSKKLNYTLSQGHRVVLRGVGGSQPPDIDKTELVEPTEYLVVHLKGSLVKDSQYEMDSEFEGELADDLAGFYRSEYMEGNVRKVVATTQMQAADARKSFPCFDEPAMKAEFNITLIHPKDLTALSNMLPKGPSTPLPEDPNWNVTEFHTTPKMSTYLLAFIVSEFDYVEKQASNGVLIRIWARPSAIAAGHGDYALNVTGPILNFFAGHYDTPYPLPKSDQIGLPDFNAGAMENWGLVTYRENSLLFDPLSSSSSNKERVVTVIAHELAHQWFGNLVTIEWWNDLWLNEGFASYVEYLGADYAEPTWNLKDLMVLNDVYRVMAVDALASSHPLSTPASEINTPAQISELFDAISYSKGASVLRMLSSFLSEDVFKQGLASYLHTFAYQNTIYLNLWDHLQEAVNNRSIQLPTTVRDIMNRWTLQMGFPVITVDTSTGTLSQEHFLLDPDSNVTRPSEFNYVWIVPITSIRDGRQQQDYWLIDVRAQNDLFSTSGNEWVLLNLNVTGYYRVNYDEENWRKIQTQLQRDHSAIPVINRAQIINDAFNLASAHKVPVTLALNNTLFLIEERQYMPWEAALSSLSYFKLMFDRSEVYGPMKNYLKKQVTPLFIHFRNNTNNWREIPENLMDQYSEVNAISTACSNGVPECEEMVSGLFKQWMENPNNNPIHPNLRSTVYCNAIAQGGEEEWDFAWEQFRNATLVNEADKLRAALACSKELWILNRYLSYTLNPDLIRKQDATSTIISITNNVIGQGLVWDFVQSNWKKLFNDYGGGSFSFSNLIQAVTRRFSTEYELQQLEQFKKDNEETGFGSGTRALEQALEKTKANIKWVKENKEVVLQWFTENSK
In short: as §1

IRAP = target: T1, IRAP (Cricetulus griseus, UniProt A0A8C2M8D5); experiment: Enzyme kinetics / competition studies with varied L-Leu-pNA substrate; assay type: biochemical; settings: enzyme kinetics experiments
T1 sequence (A0A8C2M8D5 1-1025): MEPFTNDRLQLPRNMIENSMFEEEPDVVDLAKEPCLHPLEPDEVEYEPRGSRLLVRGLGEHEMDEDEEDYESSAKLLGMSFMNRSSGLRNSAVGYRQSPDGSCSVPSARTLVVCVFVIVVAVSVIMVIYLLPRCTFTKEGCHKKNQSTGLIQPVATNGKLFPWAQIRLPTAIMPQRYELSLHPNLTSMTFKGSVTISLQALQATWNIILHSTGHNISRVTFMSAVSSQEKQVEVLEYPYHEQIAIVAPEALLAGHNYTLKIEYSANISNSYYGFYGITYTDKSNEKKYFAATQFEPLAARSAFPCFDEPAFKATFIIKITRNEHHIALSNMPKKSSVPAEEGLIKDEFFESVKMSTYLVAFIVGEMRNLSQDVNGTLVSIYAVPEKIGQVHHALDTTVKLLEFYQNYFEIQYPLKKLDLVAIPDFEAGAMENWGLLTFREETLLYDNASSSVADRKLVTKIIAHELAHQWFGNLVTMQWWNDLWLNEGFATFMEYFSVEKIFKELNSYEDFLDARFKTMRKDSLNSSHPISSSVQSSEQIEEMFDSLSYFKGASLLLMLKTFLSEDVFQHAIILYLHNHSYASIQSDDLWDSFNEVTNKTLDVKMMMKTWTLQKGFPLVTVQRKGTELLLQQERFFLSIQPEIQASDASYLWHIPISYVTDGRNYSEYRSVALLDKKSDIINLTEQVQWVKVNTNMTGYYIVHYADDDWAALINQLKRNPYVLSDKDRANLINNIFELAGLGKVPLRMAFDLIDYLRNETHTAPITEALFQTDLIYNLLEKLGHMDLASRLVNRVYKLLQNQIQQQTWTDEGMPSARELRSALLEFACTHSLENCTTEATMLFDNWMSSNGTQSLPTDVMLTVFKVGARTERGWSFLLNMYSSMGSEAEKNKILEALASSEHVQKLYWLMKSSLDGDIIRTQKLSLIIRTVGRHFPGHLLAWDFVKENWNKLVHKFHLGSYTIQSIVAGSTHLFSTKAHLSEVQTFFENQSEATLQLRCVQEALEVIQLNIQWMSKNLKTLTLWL
In short: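 Inhibitor was serially diluted (39 nM–150 μM), with four technical replicates per substrate level. Absorbance at 405 nm was read every ten minutes. The 150 μM slope defined maximal inhibition and was subtracted. Rates were fitted to uncompetitive, competitive and non-competitive models and compared; per-concentration Michaelis-Menten fits were also made.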

[3] = Human plasma protein binding; assay type: in vitro ADME; settings: PPB (human protein plasma binding)
In short: (§2)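 Part of an automated 96-well profiling panel run in […], reporting fraction unbound and compound stability (% remaining after 18 h). Read-out by UPLC-MS/MS. Values are mean and SD from three independent test occasions.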

[4] = Metabolic stability in human liver microsomes; assay type: in vitro ADME
In short: (§3)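 Part of an automated 96-well preclinical profiling panel with UPLC-MS/MS read-out. Values are mean and SD from three independent test occasions.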

Human plasma stability = assay type: in vitro ADME; settings: after 18 h incubation
In short: as §2

[5] = Metabolic stability in rat hepatocytes; assay type: in vitro ADME; settings: for hepatocyte CLint: Rat hep. Clint (rat hepatocytes intrinsic clearance), rat hepatocytes; for half-life: Rat hep. t 1/2, rat hepatocytes
In short: as §3

IRAP from CHO cells = target: T2, IRAP from CHO cells (Cricetulus griseus, UniProt A0A8C2M8D5); experiment: IRAP inhibition, membrane preparations from CHO cells, L-Leu-pNA cleavage; assay type: biochemical, Chinese hamster
T2 sequence (A0A8C2M8D5 1-1025): T1 sequence (A0A8C2M8D5 1-1025)

human membrane bound IRAP overexpressed in HEK293 cells, sequence (Q9UIQ6 whole entry): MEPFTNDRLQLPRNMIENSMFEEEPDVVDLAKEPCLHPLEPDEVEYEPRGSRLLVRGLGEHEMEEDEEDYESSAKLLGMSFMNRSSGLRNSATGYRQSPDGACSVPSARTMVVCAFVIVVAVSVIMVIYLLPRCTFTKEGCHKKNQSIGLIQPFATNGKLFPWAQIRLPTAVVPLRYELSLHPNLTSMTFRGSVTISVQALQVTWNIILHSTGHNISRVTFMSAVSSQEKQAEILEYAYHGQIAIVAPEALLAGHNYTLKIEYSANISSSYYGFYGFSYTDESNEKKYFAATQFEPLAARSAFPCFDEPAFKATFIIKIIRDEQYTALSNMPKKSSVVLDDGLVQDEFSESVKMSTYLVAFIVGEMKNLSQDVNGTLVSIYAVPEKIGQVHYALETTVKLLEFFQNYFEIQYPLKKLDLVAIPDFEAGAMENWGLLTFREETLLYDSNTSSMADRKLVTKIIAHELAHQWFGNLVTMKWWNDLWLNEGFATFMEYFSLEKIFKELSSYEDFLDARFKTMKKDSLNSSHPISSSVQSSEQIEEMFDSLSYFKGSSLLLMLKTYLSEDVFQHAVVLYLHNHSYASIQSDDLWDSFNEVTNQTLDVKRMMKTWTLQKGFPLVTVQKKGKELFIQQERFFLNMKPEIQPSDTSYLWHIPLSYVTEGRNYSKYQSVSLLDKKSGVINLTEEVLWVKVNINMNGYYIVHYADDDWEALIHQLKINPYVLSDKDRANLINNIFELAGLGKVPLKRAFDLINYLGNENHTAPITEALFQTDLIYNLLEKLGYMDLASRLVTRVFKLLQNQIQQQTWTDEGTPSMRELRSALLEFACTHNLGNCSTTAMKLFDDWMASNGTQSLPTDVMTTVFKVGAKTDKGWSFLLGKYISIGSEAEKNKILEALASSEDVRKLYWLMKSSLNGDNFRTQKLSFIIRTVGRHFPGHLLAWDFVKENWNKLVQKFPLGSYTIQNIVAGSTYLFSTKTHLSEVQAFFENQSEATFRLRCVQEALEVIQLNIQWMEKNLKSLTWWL

Row | Structure (SMILES) | IC50 [1] [µM] | specificity for IRAP over human APN [2] | pIC50 [2] | mode of inhibition versus L-Leu-pNA (IRAP) | loss of activity on hIRAP compared to IRAP from CHO-cells ([1]; hIRAP versus CHO IRAP) [fold] | fraction unbound [3] | half-life [4] [min] | microsomal CLint [4] [µL/min/mg] | Plasma stab (human plasma stability) (Human plasma stability) [% compound remaining] | hepatocyte CLint [5] [µL/min/1e6 cells] | half-life [5] [min] | decrease of activity compared to compound 1 (IRAP from CHO cells)
1 | COc1ccc2c(c1)C1(Nc3ccccc3C(=O)N1c1ccc(C)cc1)C(=O)N2C (stereo not shown) [Compound 9, 5‐Methoxy‐1‐methyl‐3′‐(p‐tolyl)‐1′H‐spiro[indoline‐3,2′‐quinazoline]‐2,4′(3′H)‐dione] |  |  |  |  |  |  |  |  |  |  |  | tenfold
2 | Cc1ccc(N2C(=O)c3ccccc3NC23C(=O)N(C)c2ccc(C)cc23)cc1 (stereo not shown) [Compound 10, 1,5‐Dimethyl‐3′‐(p‐tolyl)‐1′H‐spiro[indoline‐3,2′‐quinazoline]‐2,4′(3′H)‐dione] |  |  |  |  |  |  |  |  |  |  |  | tenfold
3 | CN1C(=O)C2(Nc3ccccc3C(=O)N2Cc2cccnc2)c2cc(Br)ccc21 (stereo not shown) [Compound 36, 5‐Bromo‐1‐methyl‐3′‐(pyridin‐3‐ylmethyl)‐1′H‐spiro[indoline‐3,2′‐quinazoline]‐2,4′(3′H)‐dione] | 31.6 | specificity for IRAP over human APN | Inactive |  |  | 0.055 ± 0.004 | < 2.3 | > 300 | 97±15 | 84 ± 14 | 8.5 ± 1.6 | 
4 | CCCCN1C(=O)c2ccccc2NC12C(=O)N(C)c1ccc(Br)cc12 (stereo not shown) [Compound 38, 5‐Bromo‐3′‐butyl‐1‐methyl‐1′H‐spiro[indoline‐3,2′‐quinazoline]‐2,4′(3′H)‐dione] |  |  |  |  |  | 0.019 ± 0.004 | < 2.3 | > 300 | 105±7 | 248 ± 5 | 2.8 ± 0.06 | 
5 | CN(C)CCN1C(=O)c2ccccc2NC12C(=O)N(C)c1ccc(Br)cc12 (stereo not shown) [Compound 40, 5‐Bromo‐3′‐(2‐(dimethylamino)ethyl)‐1‐methyl‐1′H‐spiro[indoline‐3,2′‐quinazoline]‐2,4′(3′H)‐dione] | 39.8 | specificity for IRAP over human APN | Inactive |  |  | 0.4 ± 0.04 | 8.6 ± 1 | 81 ± 10 | 95±2 | 136 ± 22 | 5.2 ± 0.9 | 

Next, values leading:

Row | IC50 [1] [µM] | specificity for IRAP over human APN [2] | pIC50 [2] | mode of inhibition versus L-Leu-pNA (IRAP) | loss of activity on hIRAP compared to IRAP from CHO-cells ([1]; hIRAP versus CHO IRAP) [fold] | fraction unbound [3] | half-life [4] [min] | microsomal CLint [4] [µL/min/mg] | Plasma stab (human plasma stability) (Human plasma stability) [% compound remaining] | hepatocyte CLint [5] [µL/min/1e6 cells] | half-life [5] [min] | decrease of activity compared to compound 1 (IRAP from CHO cells) | Structure (SMILES)
6 | 5.01 | specificity for IRAP over human APN | Inactive | uncompetitive inhibitor |  |  |  |  |  |  |  |  | CN1C(=O)C2(Nc3ccccc3C(=O)N2Cc2ccccc2)c2cc(Br)ccc21 (racemic) [Compound 32, 3′‐Benzyl‐5‐bromo‐1‐methyl‐1′H‐spiro[indoline‐3,2′‐quinazoline]‐2,4′(3′H)‐dione]
7 | 31.6 | specificity for IRAP over human APN | completely inactive |  | 10 to 15 | 0.098 ± 0.02 | < 2.3 | > 300 | 100±5 | 114 ± 4 | 6.1 ± 0.2 |  | Cc1ccc(N2C(=O)c3ccccc3NC23C(=O)N(C)c2ccc([N+](=O)[O-])cc23)cc1 (stereo not shown) [Compound 7, 1‐Methyl‐5‐nitro‐3′‐(p‐tolyl)‐1′H‐spiro[indoline‐3,2′‐quinazoline]‐2,4′(3′H)‐dione]
8 |  |  |  |  |  | 0.0025 to 0.032 | < 2.3 | > 300 | 102±25 | > 300 | < 2.3 |  | CCc1ccccc1-c1ccc2c(c1)C1(Nc3ccccc3C(=O)N1c1ccc(C)cc1)C(=O)N2C (stereo not shown) [Compound 15, 5‐(2‐Ethylphenyl)‐1‐methyl‐3′‐(p‐tolyl)‐1′H‐spiro[indoline‐3,2′‐quinazoline]‐2,4′(3′H)‐dione]
9 | 12.6 | specificity for IRAP over human APN | Inactive |  |  | 0.041 ± 0.008 | < 2.3 | > 300 | 98±3 | 132 ± 39 | 5.5 ± 1.4 |  | CN1C(=O)C2(Nc3ccccc3C(=O)N2Cc2ccco2)c2cc(Br)ccc21 (stereo not shown) [Compound 37, 5‐Bromo‐3′‐(furan‐2‐ylmethyl)‐1‐methyl‐1′H‐spiro[indoline‐3,2′‐quinazoline]‐2,4′(3′H)‐dione]
10 | 50.1 | specificity for IRAP over human APN | Inactive |  |  | 0.14 ± 0.006 | < 2.3 | > 300 | 99±1 | 91 ± 8 | 7.6 ± 0.6 |  | COCCN1C(=O)c2ccccc2NC12C(=O)N(C)c1ccc(Br)cc12 (stereo not shown) [Compound 39, 5‐Bromo‐3′‐(2‐methoxyethyl)‐1‐methyl‐1′H‐spiro[indoline‐3,2′‐quinazoline]‐2,4′(3′H)‐dione]
